Converted amounts (≈) assume the structure as drawn.
Key:
[1] = Cytotoxicity against […]-differentiated human THP1 cells assessed as growth inhibition at 100 ug/ml measured after 48 hrs by MTT assay relative to control; format: toxicity, cell-based, THP-1; conditions: read-out: GI
Outline: (§1)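 MTT assay with 48 h compound exposure. THP-1 macrophages made by 24 h PMA treatment. Each concentration tested in triplicate in one experiment. % cytotoxicity = (control−test)/(control−blank)×100, with control = cells + DMSO and blank = medium without cells. IC50 from % survival versus concentration plots.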

[2] = system: Mycobacterium tuberculosis; experiment: Growth inhibition of Mycobacterium tuberculosis H37Ra ATCC 25177 at dormant stage measured after 12 days by XTT dye based two fold dilution method; format: functional; conditions: H37Ra ATCC 25177, 288 h
Outline: (§2)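 MTB H37Ra was grown in Dubos medium, then exposed in Mycobacterium pheli minimal medium (pH 6.6) to compounds dissolved in DMSO. The assay ended on day 8 (active) or day 12 (dormant). Viable cells were measured by XTT reduction menadione assay at 470 nm, blank-corrected, relative to vehicle control. Triplicates were expressed as mean ± SD. MIC came from dose-response curves.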

Bacillus subtilis [3] = experiment: Growth inhibition of Bacillus subtilis NCIM 2079 at 3 ug/ml measured after 12 hrs relative to control; format: functional; conditions: NCIM 2079, 12 h, read-out: GI
Outline: (§3)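 Bacteria grown in LB at 37 °C and 180 rpm to OD 1. Compounds added to wells, then 0.1% inoculum of 1 OD culture (620 nm). Growth read as OD at 620 nm after 8 h for gram-negative and after 12 h for gram-positive strains.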

Staphylococcus aureus [4] = experiment: Growth inhibition of Staphylococcus aureus NCIM 2010 at 10 ug/ml measured after 12 hrs relative to control; format: functional; conditions: NCIM 2010, 12 h, read-out: GI; outline: as §3
[5] = system: Mycobacterium tuberculosis; experiment: Growth inhibition of Mycobacterium tuberculosis H37Ra ATCC 25177 at active stage at 0.78 ug/ml measured after 8 days by XTT dye based two fold dilution method relative to control; format: functional; conditions: H37Ra ATCC 25177, 192 h, read-out: GI; outline: as §2
Escherichia coli = experiment: Growth inhibition of Escherichia coli NCIM 2688 at 10 ug/ml measured after 8 hrs relative to control; format: functional; conditions: NCIM 2688, 8 h, read-out: GI; outline: as §3
[6] = Selectivity index, ratio of GI50 for human THP1 cells to MIC for Mycobacterium tuberculosis H37Ra ATCC 25177 at dormant stage; format: toxicity, cell-based, THP-1; conditions: read-out: Selectivity Index
Outline: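 SI is the cell-line GI50 divided by the dormant-stage mycobacterial MIC. […] THP-1 macrophages were PMA-differentiated for 24 h.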

[7] = system: Mycobacterium tuberculosis; experiment: Growth inhibition of Mycobacterium tuberculosis H37Ra ATCC 25177 at active stage measured after 8 days by XTT dye based two fold dilution method; format: functional; conditions: H37Ra ATCC 25177, 192 h; outline: as §2
[8] = Cytotoxicity against primary HUVEC assessed as growth inhibition at 100 ug/ml measured after 48 hrs by MTT assay relative to control; format: toxicity, cell-based; conditions: human, read-out: GI
[9] = system: Mycobacterium tuberculosis; experiment: Growth inhibition of Mycobacterium tuberculosis H37Ra ATCC 25177 at dormant stage at 6.25 ug/ml measured after 12 days by XTT dye based two fold dilution method relative to control; format: functional; conditions: H37Ra ATCC 25177, 288 h, read-out: GI; outline: as §2
Bacillus subtilis [10] = experiment: Growth inhibition of Bacillus subtilis NCIM 2079 at 30 ug/ml measured after 12 hrs relative to control; format: functional; conditions: NCIM 2079, 12 h, read-out: GI; outline: as §3
Staphylococcus aureus [11] = experiment: Growth inhibition of Staphylococcus aureus NCIM 2010 at 3 ug/ml measured after 12 hrs relative to control; format: functional; conditions: NCIM 2010, 12 h, read-out: GI; outline: as §3
[12] = system: Mycobacterium tuberculosis; experiment: Growth inhibition of Mycobacterium tuberculosis H37Ra ATCC 25177 at active stage at 50 ug/ml measured after 8 days by XTT dye based two fold dilution method relative to control; format: functional; conditions: H37Ra ATCC 25177, 192 h, read-out: GI; outline: as §2
[13] = Cytotoxicity against primary HUVEC measured after 48 hrs by MTT assay; format: toxicity, cell-based; conditions: human
Pseudomonas fluorescens [14] = experiment: Growth inhibition of Pseudomonas fluorescens NCIM 2036 at 3 ug/ml measured after 8 hrs relative to control; format: functional; conditions: NCIM 2036, 8 h, read-out: GI; outline: as §3
Bacillus subtilis [15] = experiment: Growth inhibition of Bacillus subtilis NCIM 2079 at 10 ug/ml measured after 12 hrs relative to control; format: functional; conditions: NCIM 2079, 12 h, read-out: GI; outline: as §3
[16] = Cytotoxicity against human PANC1 cells measured after 48 hrs by MTT assay; format: toxicity, cell-based, PANC-1
Pseudomonas fluorescens [17] = experiment: Growth inhibition of Pseudomonas fluorescens NCIM 2036 at 30 ug/ml measured after 8 hrs relative to control; format: functional; conditions: NCIM 2036, 8 h, read-out: GI; outline: as §3
Staphylococcus aureus [18] = experiment: Growth inhibition of Staphylococcus aureus NCIM 2010 at 30 ug/ml measured after 12 hrs relative to control; format: functional; conditions: NCIM 2010, 12 h, read-out: GI; outline: as §3
[19] = system: Mycobacterium tuberculosis; experiment: Growth inhibition of Mycobacterium tuberculosis H37Ra ATCC 25177 at active stage at 3.13 ug/ml measured after 8 days by XTT dye based two fold dilution method relative to control; format: functional; conditions: H37Ra ATCC 25177, 192 h, read-out: GI; outline: as §2
[20] = Cytotoxicity against […]-differentiated human THP1 cells measured after 48 hrs by MTT assay; format: toxicity, cell-based, THP-1; outline: as §1
[21] = system: Mycobacterium tuberculosis; experiment: Growth inhibition of Mycobacterium tuberculosis H37Ra ATCC 25177 at dormant stage at 12.5 ug/ml measured after 12 days by XTT dye based two fold dilution method relative to control; format: functional; conditions: H37Ra ATCC 25177, 288 h, read-out: GI
Pseudomonas fluorescens [22] = experiment: Antibacterial activity against Pseudomonas fluorescens NCIM 2036 measured after 8 hrs; format: functional; conditions: NCIM 2036, 8 h; outline: as §3
Candida albicans = experiment: Antifungal activity against Candida albicans NCIM 3471 by standard agar method; format: functional
Outline: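 MICs determined by standard agar method; DMSO as solvent control.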

[23] = system: Mycobacterium tuberculosis; experiment: Growth inhibition of Mycobacterium bovis BCG ATCC 35743 at dormant stage at 1.56 ug/ml measured after 12 days by nitrate reductase dye based two fold dilution method relative to control; format: functional; conditions: BCG str. ATCC 35743, 288 h, read-out: GI
Outline: (§4)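 M. bovis BCG was grown in Dubos medium and assayed in Mycobacterium pheli minimal medium (pH 6.6), with compounds from DMSO stocks. Incubation lasted 8 days for active and 12 days for dormant cultures. Viability was read by nitrate reductase at 540 nm against cell-free blanks, with vehicle set as 100% growth. Primary screen was at 30, 10 and 3 µg/ml, in triplicate, mean ± SD. MIC was taken from dose-response curves.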

[24] = system: Mycobacterium tuberculosis; experiment: Growth inhibition of Mycobacterium bovis BCG ATCC 35743 at active stage at 6.25 ug/ml measured after 8 days by nitrate reductase dye based two fold dilution method relative to control; format: functional; conditions: BCG str. ATCC 35743, 192 h, read-out: GI; outline: as §4
[25] = system: Mycobacterium tuberculosis; experiment: Growth inhibition of Mycobacterium bovis BCG ATCC 35743 at dormant stage at 3.13 ug/ml measured after 12 days by nitrate reductase dye based two fold dilution method relative to control; format: functional; conditions: BCG str. ATCC 35743, 288 h, read-out: GI; outline: as §4
[26] = system: Mycobacterium tuberculosis; experiment: Growth inhibition of Mycobacterium bovis BCG ATCC 35743 at dormant stage at 12.5 ug/ml measured after 12 days by nitrate reductase dye based two fold dilution method relative to control; format: functional; conditions: BCG str. ATCC 35743, 288 h, read-out: GI
[27] = system: Mycobacterium tuberculosis; experiment: Growth inhibition of Mycobacterium bovis BCG ATCC 35743 at dormant stage at 0.78 ug/ml measured after 12 days by nitrate reductase dye based two fold dilution method relative to control; format: functional; conditions: BCG str. ATCC 35743, 288 h, read-out: GI; outline: as §4

Structure (SMILES) | inhibition at 48 h, 100 ug/ml [1] | IC50 [2] | IC90 [2] | inhibition of growth at 3 µg/mL (Bacillus subtilis [3]) | inhibition of growth at 10 µg/mL (Staphylococcus aureus [4]) | inhibition of growth at 0.78 µg/mL [5] | inhibition of growth at 10 µg/mL (Escherichia coli) | selectivity ratio [6] | inhibition at 48 h, 100 ug/ml [8] | inhibition of growth at 6.25 µg/mL [9] | inhibition of growth at 30 µg/mL (Bacillus subtilis [10]) | inhibition of growth at 3 µg/mL (Staphylococcus aureus [11]) | inhibition of growth at 50 µg/mL [12] | GI50 at 48 h [13] | inhibition of growth at 3 µg/mL (Pseudomonas fluorescens [14]) | inhibition of growth at 10 µg/mL (Bacillus subtilis [15]) | GI50 at 48 h [16] | inhibition of growth at 30 µg/mL (Pseudomonas fluorescens [17]) | inhibition of growth at 30 µg/mL (Staphylococcus aureus [18]) | inhibition of growth at 3.13 µg/mL [19] | other results
Cc1cccc2cc(/C=C3\SC(=S)N(CC(=O)O)C3=O)c(Cl)nc12 | 25% | 10.3 µg/mL (≈ 27.2 µM) | 19.9 µg/mL (≈ 52.5 µM) | -3.67% | -4.38% | -16% | 3.38% | 5 | 34% | -2.45% | -24.5% | -24.6% | 107% | > 100 µg/mL | 11.2% | -19.6% | > 100 µg/mL | 54.8% | 15.5% | -10.2% | IC50 [7]: 21.2 µg/mL (≈ 56 µM); IC90 [7]: 27.3 µg/mL (≈ 72.1 µM); GI50 at 48 h [20]: > 100 µg/mL; inhibition of growth at 12.5 µg/mL [21]: 51%; MIC (Pseudomonas fluorescens [22]): > 30 µg/mL
O=C1NC(=S)S/C1=C\c1cc2cc(F)ccc2nc1Cl | 19.2% | 5.1 µg/mL (≈ 15.7 µM) | 18 µg/mL (≈ 55.4 µM) | -6.11% | 71.3% | 9.07% | 27.5% | 5.6 | 34.2% | 73.1% | -3.29% | 45.3% | 119% | > 100 µg/mL | 29.3% | 2.58% | > 100 µg/mL | 50.2% | 101% | 52.6% | MIC (Candida albicans): 50 µg/mL (≈ 154 µM); inhibition of growth at 1.56 µg/mL [23]: -2.98%; inhibition of growth at 6.25 µg/mL [24]: 99.5%; inhibition of growth at 3.13 µg/mL [25]: 25.5%; inhibition of growth at 12.5 µg/mL [26]: 100%; GI50 at 48 h [20]: > 100 µg/mL; inhibition of growth at 12.5 µg/mL [21]: 87.3%; MIC (Pseudomonas fluorescens [22]): > 30 µg/mL; inhibition of growth at 0.78 µg/mL [27]: -38.3%
O=C1NC(=S)S/C1=C\c1cc2cc(Cl)ccc2nc1Cl | 29.1% | 2.2 µg/mL (≈ 6.45 µM) | 6.3 µg/mL (≈ 18.5 µM) | 62.8% | 114% | 24.1% | 109% | 15.6 | 25.9% | 89.5% | 101% | 101% | 97.5% | > 100 µg/mL | 95.6% | 92.5% | > 100 µg/mL | 99.8% | 101% | 81.1% | MIC (Candida albicans): 100 µg/mL (≈ 293 µM); inhibition of growth at 1.56 µg/mL [23]: 60.5%; IC50 [7]: 1.9 µg/mL (≈ 5.57 µM); IC90 [7]: 3.8 µg/mL (≈ 11.1 µM); inhibition of growth at 6.25 µg/mL [24]: 100%; inhibition of growth at 3.13 µg/mL [25]: 100%; inhibition of growth at 12.5 µg/mL [26]: 100%; GI50 at 48 h [20]: > 100 µg/mL; inhibition of growth at 12.5 µg/mL [21]: 70.3%; MIC (Pseudomonas fluorescens [22]): 2.8 µg/mL (≈ 8.21 µM); inhibition of growth at 0.78 µg/mL [27]: -9.1%
